Assay results from ChEMBL document CHEMBL4033692, “Synthesis and biological research of novel azaacridine derivatives as potent DNA-binding ligands and topoisomerase II inhibitors” (Bioorg Med Chem, 2017).
The source made the active and inactive calls. The calls are words filed in the database; no cut-off is given here.

Tests used:
HeLa = assay: Antiproliferative activity against human HeLa cells after 48 hrs by MTT assay; type: functional, cell-based
Method in brief: (§1)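 MTT assay. Cells were seeded at 5-10×10^3 per well and incubated overnight at 37 °C under 5% CO2. Graded compound concentrations or equal DMSO in fresh medium were then added for 48 h. MTT (5 mg/mL stock) was added for a further 4 h, formazan was dissolved in DMSO, and A490 was read. IC50 is given as mean ± S.D. of three experiments in triplicate.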

[1] = Antiproliferative activity against human QSG7701 cells after 48 hrs by MTT assay; type: cell-based; conditions: QSG7701, 48 h; method in brief: as §1
A549 = assay: Antiproliferative activity against human A549 cells after 48 hrs by MTT assay; type: functional, cell-based; conditions: A549, 48 h; method in brief: as §1
HepG2 = assay: Antiproliferative activity against human HepG2 cells after 48 hrs by MTT assay; type: functional, cell-based; conditions: HepG2, 48 h; method in brief: as §1
U-937 [2] = assay: Antiproliferative activity against human U937 cells after 48 hrs by MTT assay; type: functional, cell-based; conditions: U-937, 48 h; method in brief: as §1
K562 = assay: Antiproliferative activity against human K562 cells after 48 hrs by MTT assay; type: functional, cell-based; conditions: K562, 48 h; method in brief: as §1
Homo sapiens [3] = organism: Homo sapiens; assay: Inhibition of human topoisomerase-2 at 50 to 100 uM using supercoiled pBR322 DNA as substrate after 10 to 15 mins by ethidium bromide staining based electrophoresis
Method in brief: (§2)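 Relaxation of supercoiled pBR322 (500 ng) by 1 unit of human Top I or Top II, with or without compound in reaction buffer. Reactions ran 10-15 min at 37 °C and were stopped with loading buffer. Products were run on 1% agarose in TAE at 90 V for 25 min and stained with ethidium bromide under UV. Controls were CPT (Top I) and m-AMSA (Top II).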

Homo sapiens [4] = organism: Homo sapiens; assay: Inhibition of human topoisomerase-2 at 50 uM using supercoiled pBR322 DNA as substrate after 10 to 15 mins by ethidium bromide staining based electrophoresis relative to control; method in brief: as §2
Homo sapiens [5] = organism: Homo sapiens; assay: Inhibition of human topoisomerase-2 at 10 uM using supercoiled pBR322 DNA as substrate after 10 to 15 mins by ethidium bromide staining based electrophoresis relative to control; method in brief: as §2
[6] = biological target: T1, DNA topoisomerase 1 (Homo sapiens) (UniProt P11387); assay: Inhibition of human topoisomerase-1 at 100 uM using supercoiled pBR322 DNA as substrate after 10 to 15 mins by ethidium bromide staining based electrophoresis; method in brief: as §2
T1 sequence (whole entry): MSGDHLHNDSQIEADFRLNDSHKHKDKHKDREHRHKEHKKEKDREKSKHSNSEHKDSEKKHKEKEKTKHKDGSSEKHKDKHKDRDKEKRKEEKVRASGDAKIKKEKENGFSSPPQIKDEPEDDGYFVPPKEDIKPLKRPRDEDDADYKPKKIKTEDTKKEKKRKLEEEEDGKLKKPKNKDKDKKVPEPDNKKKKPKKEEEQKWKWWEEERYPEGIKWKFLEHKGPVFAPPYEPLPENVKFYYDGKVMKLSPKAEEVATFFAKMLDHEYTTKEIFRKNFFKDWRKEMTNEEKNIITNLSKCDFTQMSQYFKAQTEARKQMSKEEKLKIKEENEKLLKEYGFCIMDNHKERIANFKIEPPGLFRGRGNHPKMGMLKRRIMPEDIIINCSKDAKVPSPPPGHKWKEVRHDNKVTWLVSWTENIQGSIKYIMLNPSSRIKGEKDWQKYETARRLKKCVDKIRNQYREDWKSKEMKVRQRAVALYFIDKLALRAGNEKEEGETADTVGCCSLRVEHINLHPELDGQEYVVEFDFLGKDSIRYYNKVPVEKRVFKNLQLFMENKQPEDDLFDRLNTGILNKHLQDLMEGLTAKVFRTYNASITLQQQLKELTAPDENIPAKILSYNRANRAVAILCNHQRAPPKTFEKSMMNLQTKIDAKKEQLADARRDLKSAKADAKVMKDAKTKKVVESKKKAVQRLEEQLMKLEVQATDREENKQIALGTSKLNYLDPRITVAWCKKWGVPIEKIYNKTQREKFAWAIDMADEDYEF

U-937 [7] = assay: Induction of apoptosis in human U937 cells assessed as necrotic cells at 2.5 uM after 48 hrs by Annexin-V FITC/propidium iodide staining based flow cytometry relative to control; type: functional
Method in brief: (§3)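 U937 cells were treated for 48 h at 0, 1 or 2.5 µM. Phosphatidylserine externalization (Annexin V-FITC) and membrane integrity (PI) were then read by flow cytometry using a kit per the manufacturer's instructions.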

U-937 [8] = assay: Induction of apoptosis in human U937 cells assessed as live cells at 2.5 uM after 48 hrs by Annexin-V FITC/propidium iodide staining based flow cytometry (reference value: 92.4%); type: functional; method in brief: as §3
U-937 [9] = assay: Induction of apoptosis in human U937 cells assessed as necrotic cells at 1 uM after 48 hrs by Annexin-V FITC/propidium iodide staining based flow cytometry relative to control; type: functional; method in brief: as §3
Bos taurus [10] = organism: Bos taurus; assay: Binding affinity to calf thymus DNA after 5 mins by UV-Visible absorption spectral analysis
Method in brief: (§4)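 UV-vis titration in Tris-HCl pH 7.4 in a 1.0 cm quartz cell. Compound was at 40 µM (added from a 5 mM DMSO stock) with ct DNA at final 0, 0.75, 2.25, 3.75, 6.00 and 9.75 µM. Each mixture was incubated 5 min before the absorption spectrum was recorded.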

U-937 [11] = assay: Induction of apoptosis in human U937 cells assessed as increase in cleaved caspase-3 protein expression at 1 to 2.5 uM after 48 hrs by Western blot analysis; type: functional, cell-based
Method in brief: (§5)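 U937 cells in dishes were exposed to 1 or 2.5 µM for 48 h and lysed on ice for 0.5 h. Protein was quantified by BCA, run on 12% SDS-PAGE and transferred to PVDF. Membranes were blocked in 5% milk for 1 h, and primary antibody was applied overnight at 4 °C. Cleaved caspase-3/7/8 was detected with β-actin as loading control.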

U-937 [12] = assay: Induction of apoptosis in human U937 cells assessed as early apoptotic cells at 2.5 uM after 48 hrs by Annexin-V FITC/propidium iodide staining based flow cytometry (reference value: 7.42%); type: functional; method in brief: as §3
U-937 [13] = assay: Induction of apoptosis in human U937 cells assessed as early apoptotic cells at 1 uM after 48 hrs by Annexin-V FITC/propidium iodide staining based flow cytometry (reference value: 7.42%); type: functional; method in brief: as §3
U-937 [14] = assay: Induction of apoptosis in human U937 cells assessed as increase in cleaved caspase-8 protein expression at 1 to 2.5 uM after 48 hrs by Western blot analysis; type: functional, cell-based; method in brief: as §5
U-937 [15] = assay: Induction of apoptosis in human U937 cells assessed as late apoptotic cells at 1 uM after 48 hrs by Annexin-V FITC/propidium iodide staining based flow cytometry (reference value: 0.144%); type: functional; method in brief: as §3
U-937 [16] = assay: Induction of apoptosis in human U937 cells after 48 hrs by Annexin-V FITC/propidium iodide staining based flow cytometry; type: functional, cell-based; method in brief: as §3
U-937 [17] = assay: Induction of apoptosis in human U937 cells assessed as live cells at 1 uM after 48 hrs by Annexin-V FITC/propidium iodide staining based flow cytometry (reference value: 92.4%); type: functional; method in brief: as §3
[18] = Safety index, ratio of compound IC50 to m-AMSA IC50 for human QSG7701 cells; type: ADME, cell-based; conditions: read-out: Ratio IC50
Bos taurus [19] = organism: Bos taurus; assay: Binding affinity to calf thymus DNA assessed as bathochromic shift at 40 uM after 5 mins by UV-Visible absorption spectral analysis; method in brief: as §4
U-937 [20] = assay: Induction of apoptosis in human U937 cells assessed as late apoptotic cells at 2.5 uM after 48 hrs by Annexin-V FITC/propidium iodide staining based flow cytometry (reference value: 0.144%); type: functional; method in brief: as §3
Bos taurus [21] = organism: Bos taurus; assay: Binding affinity to calf thymus DNA after 5 mins by fluorescence emission spectral analysis
Method in brief: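 Fluorescence titration in Tris-HCl pH 7.4. Compound came from a 5 mM DMSO stock, with ct DNA at final 0, 0.2, 0.7, 1, 1.5 and 2.5 µM. Mixtures were incubated 5 min before emission spectra were recorded. Quenching was fitted to F0/F = 1 + Kq[Q].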

U-937 [22] = assay: Induction of apoptosis in human U937 cells assessed as increase in cleaved caspase-7 protein expression at 1 to 2.5 uM after 48 hrs by Western blot analysis; type: functional, cell-based; method in brief: as §5

Row | Structure (SMILES) | IC50 (HeLa) [µM] | IC50 [1] [µM] | IC50 (HepG2) [µM] | IC50 (U-937 [2]) [µM] | IC50 (K562) [µM] | topoisomerase II inhibition (active/inactive) (Homo sapiens [3]) | inhibition (Homo sapiens [4]) | inhibition (Homo sapiens [5]) [%] | other results
1 | CC[C@@]1(O)C(=O)OCc2c1cc1n(c2=O)Cc2cc3ccccc3nc2-1 [CAMPTOTHECIN] | 3.8 | < 1 | 4.92 |  |  |  |  |  | IC50 (A549): < 1 µM
2 | COc1ccc2nc3cc(Cl)ccc3c(Nc3cccc(F)c3)c2n1 |  |  | > 20 | > 20 | 15.5 | Active | > 50% | > 40 | 
3 | COc1ccc2nc3cc(Cl)ccc3c(Nc3ccccc3Cl)c2n1 |  |  | > 20 | > 20 | 6.1 | Active | > 50% | > 40 | 
4 | COc1ccc(Nc2c3ccc(Cl)cc3nc3ccc(OC)nc23)cc1 |  |  | > 20 | > 20 | 13.8 | Active | > 50% |  | 
5 | COc1ccc2nc3cc(Cl)ccc3c(Nc3ccc(C)cc3C)c2n1 |  |  | > 20 | > 20 | 14 | Active | > 50% |  | 
6 | COc1ccc2nc3cc(Cl)ccc3c(NCc3nc4ccccc4n3CCN(C)C)c2n1 | 14.8 | 21.2 | > 20 | 0.76 | 7.59 | Active | > 50% | 75.1 | inhibition [6]: Active; IC50 (A549): 13.1 µM
7 | COc1ccc2nc3cc(Cl)ccc3c(Nc3ccncc3)c2n1 |  |  | > 20 | > 20 | 13.7 | Active | > 50% | > 40 | 
8 | COc1ccc2nc3cc(Cl)ccc3c(Nc3ccccc3F)c2n1 |  |  | > 20 | > 20 | 10.9 | Active | 28.1% |  | 
9 | COc1ccc2nc3cc(Cl)ccc3c(Nc3ccc(F)cc3)c2n1 |  |  | > 20 | > 20 | 16.5 | Active | > 50% | > 40 | 
10 | COc1cc(NS(C)(=O)=O)ccc1Nc1c2ccccc2nc2ccccc12 [AMSACRINE] | 19.2 | 6.43 | 5.21 | 0.61 | 0.88 |  | Active | 56.9 | 
11 | COc1ccc2nc3cc(Cl)ccc3c(NCc3nc4ccccc4[nH]3)c2n1 | 12.6 | 29.4 | 6.62 | 0.57 | 6.06 | Active | > 50% |  | Activity (U-937 [7]): 0.322%; Activity (U-937 [8]): 61.3%; Activity (U-937 [9]): 0.227%; Kb (Bos taurus [10]): 3.34 ×10⁵ /M; Activity (U-937 [11]): Active; Activity (U-937 [12]): 26.2%; Activity (U-937 [13]): 17.5%; Activity (U-937 [14]): Active; Activity (U-937 [15]): 6.48%; Activity (U-937 [16]): Dose-dependent effect; Activity (U-937 [17]): 75.8%; IC50 (A549): 4.8 µM; selectivity ratio [18]: > 3; Activity (Bos taurus [19]): Active; Activity (U-937 [20]): 12.2%; Kq (Bos taurus [21]): 2.34 ×10⁵ /M; Activity (U-937 [22]): Active
12 | COc1ccc2nc3cc(Cl)ccc3c(NCc3nc4ccccc4[nH]3)c2c1 |  |  | > 20 |  | > 20 |  |  |  | 
